From article PMC3328361 (The Journal of Experimental Medicine, 2012)

Experiments:
SNCA = SNCA gene expression by qPCR, MPTP-lesioned WT mice; assay type: in vivo
α-synuclein [1] = target: T1, α-synuclein (Homo sapiens, UniProt P37840); experiment: α-Synuclein amyloid fibril formation; assay type: biochemical; settings: unpublished data
[2] = tested on: hA53T tg mice lesioned with MPTP; experiment: Pole test, MPTP-lesioned hA53T tg mice; assay type: in vivo
In short: (§1)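 Oral gavage of 15 or 30 mg/kg test compound or suspension vehicle began 1 d post-lesion. Saline sham-lesioned controls received vehicle. Pole test (Tturn, Ttotal) was run after 19 d of treatment.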

[3] = tested on: hA53T α-synuclein tg mice; experiment: Y-maze test, hA53T tg mice; assay type: in vivo; settings: 30 mg/kg, vehicle-treated 30%
[4] = tested on: hA53T α-synuclein tg mice; experiment: Stereological nigral cell counts, hA53T α-synuclein tg mice; assay type: in vivo; settings: 30 mg/kg, 20 d
In short: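 hA53T α-synuclein tg mice and C57BL/6 x C3H background controls, 7 mo old, equal sexes, received 30 mg/kg test compound or suspension vehicle by oral gavage for 20 d. The right hemisphere of PBS-perfused brains was fixed overnight in 4% paraformaldehyde at 4°C. Nissl-stained nigral neurons were counted stereologically using a 45 µm × 35 µm unbiased counting frame.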

[5] = tested on: hA53T α-synuclein tg mice; experiment: Pole test, hA53T α-synuclein tg mice; assay type: in vivo; settings: 30 mg/kg
α-synuclein [6] = target: T1, α-synuclein; experiment: 2D [1H,15N] HSQC NMR titration of 15N-labeled α-synuclein; assay type: binding; settings: increasing concentrations titrated in
[7] = Overt toxicity observation in animal studies; assay type: in vivo; settings: studies of this paper and a longer term 12-mo trial in wild-type animals
synaptophysin = experiment: Synaptophysin levels in striatum of hA53T tg mice; assay type: in vivo; settings: 30 mg/kg
In short: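 hA53T tg mice, 7 mo old, were given 30 mg/kg or vehicle by oral gavage for 20 d. Striatal homogenate (~20 µg) was reduced with β-mercaptoethanol, heated to 90°C for 5 min, run on 10% SDS-PAGE and blotted to nitrocellulose. Synaptophysin densitometry was normalised to GAPDH or β-actin and expressed as percentage of vehicle.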

[8] = Time-dependent degradation of ONOO^− monitored by UV-visible spectroscopy; assay type: biochemical; settings: Cu^II(atsm) at 10 µM; ONOO^− in high pH solution (alone 53 ± 3 min)
MPTP-lesioned mice = experiment: Dopamine measurement of mouse striatum; assay type: in vivo; settings: 30 mg/kg
In short: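 MPTP lesion: four i.p. doses of 10 mg/kg at 2-h intervals. Starting the next day, mice received 30 mg/kg test compound or suspension vehicle by oral gavage. Right striatum was homogenised by pulse sonication in 0.4 M perchloric acid with 0.15% sodium metabisulfite and 0.05% EDTA disodium salt for dopamine measurement.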

TH = TH levels in SNpc of MPTP-lesioned mice; assay type: in vivo
In short: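 MPTP lesion: four i.p. doses of 10 mg/kg at 2-h intervals; 15 or 30 mg/kg oral gavage from the next day. For TH immunostaining, 30 µm coronal SNpc sections were post-fixed in 4% PFA and boiled in citrate buffer (pH 6.0). They were blocked with normal goat serum and incubated overnight at room temperature with rabbit anti-TH 1:3000, then HRP secondary for 2 h and DAB. Western blots were normalised to GAPDH or β-actin.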

[9] = tested on: 6-OHDA-lesioned C57BL/6 mice; experiment: Amphetamine-induced rotation, 6-OHDA model; assay type: in vivo; settings: 30 mg/kg, 6-OHDA-lesioned mice
In short: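 Partial 6-OHDA lesion: 2 µl injected into the right substantia nigra of 2-mo-old C57BL/6 mice, 3.0 mm AP, 1.1 mm lateral, 4.7 mm DV from bregma. Amphetamine-induced rotation was tested 3 d post-lesion, before dosing, to confirm lesion size. Mice were randomised to test compound or vehicle for 18 d, then rotation was retested.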

[10] = tested on: MPTP-lesioned C57BL/6 mice; experiment: Pole test, MPTP-lesioned wild-type mice; assay type: in vivo
In short: as §1

α-synuclein [11] = experiment: α-Synuclein levels in SNpc, MPTP-lesioned wild-type mice; assay type: in vivo
In short: (§2)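 MPTP lesion: four i.p. doses of 10 mg/kg at 2-h intervals. Test compound (15 or 30 mg/kg) or vehicle was given by oral gavage from the next day for 21 d. Brain homogenate (~20 µg) was reduced, heated to 90°C for 5 min, run on 10% SDS-PAGE and blotted to nitrocellulose. Densitometry was normalised to GAPDH or β-actin and expressed as percentage of vehicle.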

[12] = tested on: MPTP-lesioned C57BL/6 mice; experiment: Stereological SNpc neuron counts, MPTP-lesioned wild-type mice; assay type: in vivo; settings: for increase in number of SNpc neurons vs vehicle-treated MPTP-lesioned mice: started 1 d after lesion, 20 d
VMAT2 [13] = experiment: VMAT2 levels in MPTP-lesioned mice; assay type: in vivo; settings: for increase in VMAT2 levels: 3–4-mo-old MPTP-lesioned mice
In short: as §2

[14] = tested on: differentiated SH-SY5Y cells; experiment: 3-NT levels in cell media by ELISA after SIN-1; assay type: cell-based, human; settings: 40 µM pretreatment before SIN-1
In short: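 Human SH-SY5Y cells were differentiated with 10 µM retinoic acid in 1.5% FCS medium for 3 d, then given fresh medium for another 3 d. Cells were preincubated with test compound (10, 20, 40 µM) for 5 min, then exposed to 3 mM SIN-1 for 90 min. Media were coated in pH 9.6 carbonate buffer for ELISA at 22°C: rabbit […] 1:2000, HRP secondary, TMB, A450.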

[15] = Rat pharmacokinetic study; assay type: in vivo, Sprague Dawley rats
In short: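 Fasted male Sprague Dawley rats (6–8 wk, ~280 g) received 20 mg/kg by oral gavage as a 6 mg/ml suspension (n = 3). Another group (n = 3) got 5 mg/kg by i.v. jugular-cannula infusion at 0.05 ml/min, as a 3 mg/ml solution in 20% DMSO/80% propylene glycol. Serial blood was taken to 24 h; plasma was acetonitrile-precipitated and analysed by LC-MS.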

[16] = tested on: hA53T tg mice lesioned with MPTP; experiment: Stereological SNpc neuron counts, MPTP-lesioned hA53T tg mice; assay type: in vivo; settings: 30 mg/kg
In short: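 MPTP was given i.p. as four 10 mg/kg doses at 2-h intervals. Groups: 4-mo-old female C57BL/6 mice and 7-mo-old hA53T α-synuclein tg mice, equal sexes. From 1 d post-lesion, mice got 15 or 30 mg/kg test compound or suspension vehicle by oral gavage for […]; saline sham-lesioned controls got vehicle. Perfused brains, right hemisphere fixed in 4% paraformaldehyde; Nissl-stained SNpc counted stereologically (45 × 35 µm frame).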

α-synuclein [17] = experiment: α-Synuclein levels in SNpc, MPTP-lesioned hA53T α-synuclein tg mice; assay type: in vivo
In short: as §2

[18] = tested on: hA53T α-synuclein tg mice; experiment: Novel object recognition; assay type: in vivo; settings: 30 mg/kg for 20 d
In short: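 hA53T α-synuclein tg mice, 7 mo old, equal sexes, received 30 mg/kg test compound or vehicle by oral gavage for 20 d. Novel object test with Lego blocks: 10-min training with two objects, 1-h delay, then one familiar object replaced by a novel 1.5 × 1.5 × 2.0 cm object. Index = time with novel object / time with familiar object.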

[19] = tested on: low copy mice overexpressing human G93A SOD1; settings: ref Soon et al., 2011, cited from earlier work
α-synuclein [20] = experiment: α-Synuclein levels, hA53T α-synuclein tg mice not MPTP-lesioned; assay type: in vivo; settings: unpublished data
[21] = tested on: differentiated SH-SY5Y cells; experiment: MTS cell viability, SIN-1–induced toxicity; assay type: cell-based, human; settings: added to cell culture 5 min after SIN-1; unpublished data
VMAT2 [22] = experiment: VMAT2 microPET imaging with 18F-AV133, MPTP-lesioned 18-mo-old mice; assay type: in vivo; settings: 18 mo MPTP-lesioned mice, 30 mg/kg
In short: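 Female B6C3H x HeJ mice, 18 mo old, had baseline VMAT2 microPET: 500 µCi 18F-AV-133 by tail vein, imaged for 30 min. They were then lesioned with 4 × 10 mg/kg MPTP. Treatment at 30 mg/kg or vehicle began the following day and ran 21 d, after which microPET imaging was repeated.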

[23] = Mouse pharmacokinetic and brain uptake study; assay type: in vivo, C57BL/6 mice
In short: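 Male C57BL/6 mice, 11 wk old, got a single 30 mg/kg oral gavage dose (7.5 mg/ml suspension in standard suspension vehicle). Plasma and brain were sampled at time points up to 24 h, n = 3 per point, under pentobarbitone anaesthesia. Samples were acetonitrile-precipitated and quantified against matrix-matched standards. Quantitation limits: 5 ng/ml plasma, 10 ng/g brain. Brain/plasma ratio taken from AUC0-6h.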

[24] = tested on: 6-OHDA-lesioned C57BL/6 mice; experiment: Stereological SNpc neuron counts, 6-OHDA-lesioned mice; assay type: in vivo; settings: 30 mg/kg, started 3 d after 6-OHDA lesion, 20 d
In short: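 6-OHDA lesion in the right substantia nigra of 2-mo-old C57BL/6 mice; dosing started 3 d post-lesion. Mice were perfused with cold PBS. The right hemisphere was fixed overnight in 4% paraformaldehyde in 0.1 M phosphate buffer at 4°C. Nissl-stained SNpc neurons were counted stereologically with an unbiased 45 µm × 35 µm counting frame.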

[25] = single oral 20 mg/kg, male Sprague Dawley rats
[26] = single oral 30 mg/kg, C57BL/6 mice

CN=C([S-])N/N=C(C)/C(C)=N/NC([S-])=NC.[Cu+2] [Cu^II(atsm), copper(II)diacetylbis(N(4)-methylthiosemicarbazonato)]
SNCA gene regulation (qPCR) (SNCA): recovered to levels of unlesioned WT mice
inhibition of formation of α-synuclein fibrils (α-synuclein [1]): did not inhibit the formation of α-synuclein fibrils
improvement in Ttotal [2]: 37%
improvement in Tturn [2]: 49%
Tturn (pole test) ([2]; vehicle 2.4 ± 0.4 s): 1.2 ± 0.1 s
Ttotal (pole test) ([2]; vehicle 6.1 ± 0.8 s): 3.9 ± 0.2 s
mean novel arm entries (Y-maze) [3]: 42%
increase in total nigral cells [4]: 14%
improvement in Ttotal times [5]: not statistically significant
Tturn (pole test) ([5]; vehicle 3.9 ± 0.5 s): 1.1 ± 0.3 s
direct interaction between α-synuclein and compound (HSQC spectra) (α-synuclein [6]): no direct interaction
overt toxicity [7]: No overt toxicity
increase in synaptophysin levels vs vehicle-treated tg mice (synaptophysin): 31%
ONOO^− half-life [8]: ~11.6 ± 0.5 min
increase in dopamine levels vs untreated MPTP-lesioned animals (MPTP-lesioned mice): 122%
TH mRNA transcript levels (qPCR, SNpc) (TH): rescued
increase in TH levels (Western blot) (TH; 15 mg/kg): 42%
increase in TH levels (Western blot) (TH; 30 mg/kg): 45%
immunostaining of TH in SNpc (TH; either 15 or 30 mg/kg): increased immunostaining
reduction in amphetamine-induced rotational behavior vs controls [9]: 45%
decrease of Tturn and Ttotal times ([10]; 15 mg/kg): did not reach statistical significance
faster Ttotal (pole test) vs MPTP-lesioned vehicle ([10]; 30 mg/kg): 2.2 s
faster Tturn (pole test) vs MPTP-lesioned vehicle ([10]; 30 mg/kg): 1.5 s
effect on motor performance of nonlesioned wild-type mice ([10]; nonlesioned wild-type mice): no effect
α-synuclein dimers, % of control-treated (α-synuclein [11]): 76%
α-synuclein monomer levels (α-synuclein [11]): no changes
increase in number of SNpc neurons vs vehicle-treated MPTP-lesioned mice ([12]; 15 mg/kg oral gavage): 43%
increase in number of SNpc neurons vs vehicle-treated MPTP-lesioned mice ([12]; 30 mg/kg oral gavage): 61%
effect on cell numbers of nonlesioned wild-type mice ([12]; nonlesioned wild-type mice): no effect
increase in VMAT2 levels (VMAT2 [13]; 15 mg/kg): 13%
increase in VMAT2 levels (VMAT2 [13]; 30 mg/kg): 12%
VMAT2 transcripts (qPCR, SNpc) (VMAT2 [13]; MPTP-lesioned animals): levels were restored to those similar to the wild-type animals
increase in VMAT2 protein levels in striatum (Western blot) (VMAT2 [13]; older (18 mo) MPTP-lesioned mice): 60%
reduction in nitrotyrosine (3-NT) levels [14]: 51%
apparent oral bioavailability ([15]; oral 20 mg/kg vs intravenous 5 mg/kg, rats): 53 ± 5%
Tmax [15, 25]: 10 h
elimination half-life [15, 25]: 3.1 ± 0.4 h
Cmax ([15]; single oral 20 mg/kg, male Sprague Dawley rats, plasma): 488.1 ± 67.0 ng/mL
increase of SNpc neurons [16]: 15%
reduction in α-synuclein monomer levels (α-synuclein [17]; MPTP-lesioned hA53T tg mice): 12%
α-synuclein dimers, % of control-treated (α-synuclein [17]; MPTP-lesioned hA53T α-synuclein tg mice): 83%
increase in interactions with the novel object vs vehicle-treated mice [18]: 73%
motor phenotype in ALS tg mouse model ([19]; pre- and postsymptomatic treatment regimes): successful in rescuing the motor phenotype
survival in ALS tg mouse model [19]: increased survival rates
α-synuclein levels vs vehicle treatment (α-synuclein [20]): did not lead to any significant differences
protective effect in posttreatment paradigm [21]: no protective effect was observed
increase in 18F-AV133 ligand binding vs vehicle control lesioned mice (VMAT2 [22]): 142%
maximum concentration of the compound in the brain ([23]; based on Cmax levels, oral 30 mg/kg mice): ~0.6 µM
brain Cmax [23, 26]: 198 ± 61 ng/mL
brain Tmax [23, 26]: 120 min
brain/plasma ratio (AUC0-6h) [23, 26]: 0.32
plasma Cmax [23, 26]: 591 ± 203 ng/mL
plasma Tmax [23, 26]: 60 min
apparent elimination half-life ([23]; single oral 30 mg/kg, C57BL/6 mice, plasma): ~3.3 h
increase in number of SNpc dopaminergic neurons [24]: 26%
